Activity calls are given as the source filed them. The rule behind the calls is not given here.
What was measured:
[1] = target: T1, D(3) dopamine receptor (Homo sapiens, UniProt P35462); assay: Agonist activity at recombinant human dopamine D3 receptor expressed in CHO-K1 cells assessed as […] in cAMP accumulation after 30 mins by HTRF assay relative to dopamine; format: functional, cell-based
[2] = target: T2, D(2) dopamine receptor (Homo sapiens, UniProt P14416); assay: Agonist activity at human dopamine D2 receptor-short expressed in CHO-K1 cells assessed as reduction in adenylyl cyclase activator NKH 477 induced cAMP accumulation preincubated for 10 mins followed by NKH 477 addition by HTRF assay; format: functional, cell-based
T2 sequence (P14416 whole entry): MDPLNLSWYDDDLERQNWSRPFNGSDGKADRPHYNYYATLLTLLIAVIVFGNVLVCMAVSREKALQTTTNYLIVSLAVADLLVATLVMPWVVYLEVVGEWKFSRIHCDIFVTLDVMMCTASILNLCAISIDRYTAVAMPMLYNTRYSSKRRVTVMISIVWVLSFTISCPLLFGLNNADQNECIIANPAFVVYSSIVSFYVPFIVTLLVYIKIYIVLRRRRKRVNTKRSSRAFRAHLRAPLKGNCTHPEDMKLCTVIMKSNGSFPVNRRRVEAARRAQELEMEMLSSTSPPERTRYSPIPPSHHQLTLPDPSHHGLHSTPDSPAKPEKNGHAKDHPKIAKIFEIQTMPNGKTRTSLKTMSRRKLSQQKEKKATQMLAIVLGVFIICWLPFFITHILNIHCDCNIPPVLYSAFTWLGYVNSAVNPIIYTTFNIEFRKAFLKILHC

[3] = target: T2, D(2) dopamine receptor; assay: Agonist activity at human dopamine D2 receptor-short expressed in CHO-K1 cells assessed as reduction in adenylyl cyclase activator NKH 477 induced cAMP accumulation preincubated for 10 mins followed by NKH 477 addition by HTRF assay relative to dopamine; format: functional, cell-based
[4] = species on record: Homo sapiens; assay: Ratio of EC50 for human dopamine D2 receptor-short expressed in CHO-K1 cells to EC50 for recombinant human dopamine D3 receptor expressed in CHO-K1 cells; format: cell-based
[5] = target: 5-hydroxytryptamine receptor 1B (Rattus norvegicus) (UniProt P28564); assay: Displacement of [125I]CYP from 5HT-1B receptor in OFA rat cortical membranes at 10 to 100 nM after 90 mins by scintillation counting; format: cell membranes
5-hydroxytryptamine receptor 1B (Rattus norvegicus), sequence (P28564 whole entry): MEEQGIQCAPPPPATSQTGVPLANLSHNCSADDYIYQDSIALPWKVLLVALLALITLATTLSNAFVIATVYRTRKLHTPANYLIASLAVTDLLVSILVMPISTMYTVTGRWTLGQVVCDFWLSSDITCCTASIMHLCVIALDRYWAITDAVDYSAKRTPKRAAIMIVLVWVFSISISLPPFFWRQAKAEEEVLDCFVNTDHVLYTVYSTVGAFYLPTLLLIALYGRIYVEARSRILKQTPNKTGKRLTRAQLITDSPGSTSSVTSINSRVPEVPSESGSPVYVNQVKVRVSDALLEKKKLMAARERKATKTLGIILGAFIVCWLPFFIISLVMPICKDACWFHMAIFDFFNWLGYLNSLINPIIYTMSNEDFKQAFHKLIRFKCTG

[6] = Volume of distribution in Sprague-Dawley rat plasma at 3 mg/kg, iv by UPLC-MS analysis; format: ADME, organism-based
In short: (§1)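 Cannulated male Sprague-Dawley rats (175–200 g), three per dose, dosed IV at 3 mg/kg or PO at 10 mg/kg in PEG400/Tween 80/saline 10/10/80. Blood taken IV at 0–240 min and PO at 0–1440 min. Plasma extracted with cold acetonitrile plus internal standard and analysed by UPLC-MS/MS against a 1 nM–10 μM calibration. PK parameters derived from time/concentration profiles.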

[7] = Cmax in Sprague-Dawley rat plasma at 10 mg/kg, po by UPLC-MS analysis; format: ADME, organism-based; parameters: dose 10 mg/kg, route oral; in short: as §1
[8] = Tmax in Sprague-Dawley rat brain at 10 mg/kg, po by UPLC-MS analysis; format: ADME, organism-based
In short: (§2)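 Male Sprague-Dawley rats, three per time point, dosed orally at 10 mg/kg in PEG400/Tween 80/saline 10/10/80. Brains taken at 1 h and 4 h, homogenized in RIPA buffer and extracted with cold acetonitrile plus internal standard. Compound quantified by UPLC-MS/MS; protein measured by BCA.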

[9] = Cmax in Sprague-Dawley rat plasma at 3 mg/kg, iv by UPLC-MS analysis; format: ADME, organism-based; parameters: dose 3 mg/kg, route intravenous; in short: as §1
[10] = Tmax in Sprague-Dawley rat plasma at 3 mg/kg, iv by UPLC-MS analysis; format: ADME, organism-based; in short: as §1
[11] = target: T3, 5-hydroxytryptamine receptor 1A (Homo sapiens) (UniProt P08908); assay: Displacement of [3H]8-OH-DPAT from human 5HT-1A receptor expressed in Sf9 insect cells at 100 nM after 60 mins by scintillation counting
T3 sequence (whole entry): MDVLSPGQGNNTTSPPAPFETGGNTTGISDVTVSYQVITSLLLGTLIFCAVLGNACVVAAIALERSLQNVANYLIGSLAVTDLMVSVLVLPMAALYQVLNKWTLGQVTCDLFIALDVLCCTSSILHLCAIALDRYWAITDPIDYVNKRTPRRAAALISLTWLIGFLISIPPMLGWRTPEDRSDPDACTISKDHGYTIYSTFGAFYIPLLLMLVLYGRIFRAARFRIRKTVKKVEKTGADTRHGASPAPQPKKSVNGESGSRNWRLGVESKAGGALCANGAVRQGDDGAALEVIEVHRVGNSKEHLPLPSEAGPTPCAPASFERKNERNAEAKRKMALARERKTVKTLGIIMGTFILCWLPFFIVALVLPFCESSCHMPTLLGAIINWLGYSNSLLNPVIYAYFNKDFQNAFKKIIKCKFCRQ

[12] = target: Beta-1 adrenergic receptor (Homo sapiens) (UniProt P08588); assay: Displacement of [3H](-)CGP12177 from human beta1 adrenergic receptor expressed in HEK293 cells at 10 to 100 nM after 45 mins by scintillation counting; format: cell-based
Beta-1 adrenergic receptor (Homo sapiens), sequence (P08588 whole entry, looked up): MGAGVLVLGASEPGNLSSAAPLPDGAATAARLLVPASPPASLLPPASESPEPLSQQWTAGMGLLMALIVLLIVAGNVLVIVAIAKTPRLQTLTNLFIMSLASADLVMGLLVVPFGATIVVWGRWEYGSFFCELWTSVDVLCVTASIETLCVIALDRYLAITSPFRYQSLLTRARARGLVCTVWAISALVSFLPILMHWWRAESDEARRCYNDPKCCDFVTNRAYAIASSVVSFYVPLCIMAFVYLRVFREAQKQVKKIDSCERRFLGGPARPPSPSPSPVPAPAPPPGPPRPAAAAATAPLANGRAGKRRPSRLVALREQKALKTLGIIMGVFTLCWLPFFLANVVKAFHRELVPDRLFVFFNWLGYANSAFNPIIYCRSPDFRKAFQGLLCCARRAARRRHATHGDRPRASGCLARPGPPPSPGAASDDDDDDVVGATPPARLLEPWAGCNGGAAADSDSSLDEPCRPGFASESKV

[13] = Half life in rat plasma at 2 uM by UPLC-MS analysis; format: ADME, cell-free
In short: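 Compound at 2 μM final in rat plasma with 5% DMSO, incubated at 37 °C. Samples taken at 0, 5, 15, 30, 60 and 120 min and quenched in cold acetonitrile with internal standard.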

[14] = Clearance in Sprague-Dawley rat plasma at 3 mg/kg, iv by UPLC-MS analysis; format: ADME, organism-based; in short: as §1
[15] = tested on: Brain; assay: Total drug uptake in Sprague-Dawley rat brain at 10 mg/kg, po by UPLC-MS analysis; format: ADME, organism-based; settings: in vivo, read-out: Drug uptake; in short: as §2
[16] = target: Beta-2 adrenergic receptor (Homo sapiens) (UniProt P07550); assay: Displacement of [3H](-)CGP12177 from beta2 adrenergic receptor (unknown origin) at 10 to 100 nM by scintillation counting
Beta-2 adrenergic receptor (Homo sapiens), sequence (P07550 whole entry, looked up): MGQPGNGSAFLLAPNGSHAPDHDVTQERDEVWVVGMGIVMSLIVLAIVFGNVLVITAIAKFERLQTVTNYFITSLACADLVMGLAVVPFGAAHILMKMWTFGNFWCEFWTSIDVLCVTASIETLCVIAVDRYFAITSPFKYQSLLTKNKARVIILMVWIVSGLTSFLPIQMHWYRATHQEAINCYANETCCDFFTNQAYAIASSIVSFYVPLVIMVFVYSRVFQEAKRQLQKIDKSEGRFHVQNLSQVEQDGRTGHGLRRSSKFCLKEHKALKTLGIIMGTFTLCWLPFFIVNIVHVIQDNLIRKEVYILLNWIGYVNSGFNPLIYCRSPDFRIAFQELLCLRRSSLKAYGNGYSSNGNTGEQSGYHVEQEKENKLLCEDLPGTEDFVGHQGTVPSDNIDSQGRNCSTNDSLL

[17] = Elimination half life in Sprague-Dawley rat plasma at 3 mg/kg, iv by UPLC-MS analysis; format: ADME, organism-based; settings: read-out: beta t1/2; in short: as §1
[18] = Cmax in Sprague-Dawley rat brain at 10 mg/kg, po by UPLC-MS analysis; format: ADME, organism-based; parameters: dose 10 mg/kg, route oral; in short: as §2
[19] = Half life in rat liver microsomes at […] by UPLC-MS analysis; format: ADME, microsome
[20] = Oral bioavailability in Sprague-Dawley rat […] at 10 mg/kg by UPLC-MS analysis; format: ADME, organism-based
[21] = AUC in Sprague-Dawley rat brain at 10 mg/kg, po by UPLC-MS analysis; format: ADME, organism-based; in short: as §2
[22] = target: T4, Monoglyceride lipase (Homo sapiens) (UniProt Q99685); assay: Irreversible inhibition of human MAGL after 1 hr by LC-MS/MS analysis
T4 sequence (whole entry): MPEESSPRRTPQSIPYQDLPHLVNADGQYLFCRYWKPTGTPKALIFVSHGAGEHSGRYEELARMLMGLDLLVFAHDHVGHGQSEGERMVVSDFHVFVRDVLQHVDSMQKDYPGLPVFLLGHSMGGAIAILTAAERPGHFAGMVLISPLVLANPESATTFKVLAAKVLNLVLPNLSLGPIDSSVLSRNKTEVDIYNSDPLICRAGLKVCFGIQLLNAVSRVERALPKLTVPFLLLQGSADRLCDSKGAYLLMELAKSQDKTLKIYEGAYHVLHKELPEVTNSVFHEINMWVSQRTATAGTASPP

[23] = target: T1, D(3) dopamine receptor; assay: Agonist activity at recombinant human dopamine D3 receptor expressed in CHO-K1 cells assessed as […] in cAMP accumulation after 30 mins by HTRF assay; format: functional, cell-based
[24] = target: T5, Fatty-acid amide hydrolase 1 (Homo sapiens, UniProt O00519); assay: Inhibition of human FAAH1 expressed in HEK293 cell membrane-enriched lysate using AMC arachidonyl amide as substrate preincubated for 50 mins followed by substrate addition measured after 4 hrs by fluorescence analysis
T5 sequence (O00519 whole entry): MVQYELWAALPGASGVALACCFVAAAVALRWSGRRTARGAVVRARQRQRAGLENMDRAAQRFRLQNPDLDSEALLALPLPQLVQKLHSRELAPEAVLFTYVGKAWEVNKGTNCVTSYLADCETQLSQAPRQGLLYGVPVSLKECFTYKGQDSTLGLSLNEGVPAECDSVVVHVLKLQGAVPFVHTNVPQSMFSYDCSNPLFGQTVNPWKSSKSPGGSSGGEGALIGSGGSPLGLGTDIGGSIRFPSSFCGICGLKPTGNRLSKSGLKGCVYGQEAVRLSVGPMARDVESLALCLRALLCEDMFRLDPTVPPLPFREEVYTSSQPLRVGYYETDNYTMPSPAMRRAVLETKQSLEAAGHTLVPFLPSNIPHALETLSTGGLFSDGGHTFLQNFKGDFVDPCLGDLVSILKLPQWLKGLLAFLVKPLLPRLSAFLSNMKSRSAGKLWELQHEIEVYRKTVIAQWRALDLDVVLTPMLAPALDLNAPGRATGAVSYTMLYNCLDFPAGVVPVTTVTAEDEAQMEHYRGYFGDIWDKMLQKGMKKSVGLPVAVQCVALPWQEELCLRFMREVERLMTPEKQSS
In short: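 Membrane-enriched lysate (2,5 μg) from HEK293 cells stably expressing human FAAH-1, pre-incubated 50 min with compound or 2,5% DMSO vehicle in 50 mM Tris-HCl pH 7.4, 0.05% fatty acid-free BSA. Then 1 μM AMC arachidonyl amide added, 4 h at 37 °C.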

T1 sequence (P35462 whole entry): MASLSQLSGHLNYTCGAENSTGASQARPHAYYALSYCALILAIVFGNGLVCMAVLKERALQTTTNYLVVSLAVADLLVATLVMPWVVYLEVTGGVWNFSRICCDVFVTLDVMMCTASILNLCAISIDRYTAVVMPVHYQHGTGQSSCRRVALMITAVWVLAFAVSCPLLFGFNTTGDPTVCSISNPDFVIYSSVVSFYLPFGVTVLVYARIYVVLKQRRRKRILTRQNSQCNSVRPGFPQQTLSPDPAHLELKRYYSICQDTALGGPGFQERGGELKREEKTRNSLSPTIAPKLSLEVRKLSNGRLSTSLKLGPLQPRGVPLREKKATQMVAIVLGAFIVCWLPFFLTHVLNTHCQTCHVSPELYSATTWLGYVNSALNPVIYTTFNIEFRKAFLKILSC

## O=C(NCCCCN1CCN(c2cccc(Cl)c2Cl)CC1)Oc1ccc2c(c1)[nH]c1ccccc12
[1]
  Efficacy: > 90%

## NC(=O)c1cccc(-c2ccc(OC(=O)NCCCCN3CCN(c4ccccc4C(F)(F)F)CC3)cc2)c1
[2]
  Activity: inactive

## COc1ccccc1N1CCN(CCCCNC(=O)Oc2ccc3c(c2)[nH]c2ccccc23)CC1
[1]
  Efficacy: 66%
[3]
  Efficacy: 44%
[4]
  Ratio EC50: 4.8
[2]
  EC50: 57.9 nM

## Cl.O=C(NCCCCN1CCN(c2cccc(Cl)c2Cl)CC1)Oc1ccc(-c2ccccc2)cc1
[5]
  inhibition: inactive
[6]
  Vd: 23.7 L/kg
[7]
  Cmax: 54 ng/mL
[8]
  Tmax: 4 h
[9]
  Cmax: 500 ng/mL
[10]
  Tmax: 5 min
[11]
  inhibition: 60.4%
[12]
  inhibition: inactive
[13]
  half-life at 2 µM: 1.62 h
[14]
  clearance: 110 mL/min/kg
[15]
  concentration: 391 nM
[16]
  inhibition: inactive
[17]
  half-life: 2.42 h
[18]
  Cmax: 37 ng/mL
[19]
  half-life at […]: > 1 h
[20]
  bioavailability: 21%
[21]
  AUC: 1.41 ng·h/mL
[22]
  inhibition: inactive

## O=C(NCCCCN1CCN(c2ccccc2C(F)(F)F)CC1)Oc1ccc(-c2ccccc2)cc1
[1]
  Efficacy: > 90%
[23]
  EC50: 1200 nM
[24]
  IC50: 20.7 nM

## NC(=O)c1cccc(-c2ccc(OC(=O)NCCCCN3CCN(c4ccccc4)CC3)cc2)c1
[1]
  Efficacy: 88%

## O=C(NCCCN1CCN(c2cccc(Cl)c2Cl)CC1)Oc1ccc2c(c1)[nH]c1ccccc12
[1]
  Efficacy: > 90%

## COc1cc(OC(=O)NCCCCN2CCN(c3cccc(Cl)c3Cl)CC2)ccc1-c1ccccc1
[1]
  Efficacy: 32%
[23]
  EC50: 1.66 nM
[24]
  IC50: 4.3 nM

## NC(=O)c1cccc(-c2ccc(OC(=O)NCCCCN3CCN(c4cccc(Cl)c4Cl)CC3)cc2F)c1
[1]
  Efficacy: 74%
[3]
  Efficacy: 40.4%
[2]
  EC50: 13.7 nM
[24]
  IC50: 1 nM

From ChEMBL document CHEMBL4007414, “Design, Synthesis, Structure-Activity Relationship Studies, and Three-Dimensional Quantitative Structure-Activity Relationship (3D-QSAR) Modeling of a Series of O-Biphenyl Carbamates as Dual Modulators of Dopamine D3 Receptor and Fatty Acid Amide Hydrolase” (J Med Chem, 2017)
